Screening results as filed in PubChem BioAssay.
Rows were chosen to be rich in hits. Some 3% of all compounds tested hit in one or more screens of this group.
NPY-Y2 PAM-ag: potentiators or agonists of human neuropeptide Y receptor Y2. P49146. cells expressing NPY-Y2, potentiator/agonist read-out. activation, % at 3.6 µM. 0.45% of 220,000 active. AID 1359; in the data active = activation above about 27%;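 note: cells stimulated with NPY near EC25 plus isoproterenol at EC100; 0% = vehicle plus submaximal agonist and 100% = vehicle plus saturating agonist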
Wee1 stabilizer: blocks degradation of human Wee1 kinase; P30291; HeLa Luc-Wee1K328M stability, luciferase luminescence; 100% = proteasome inhibitor MG132 effect; reporter increase, % at 5 µM; 1.2% of 220,000 active;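 active = activation above the mean of all tested compounds plus 3 SD, set per screening run, cut at about 8.8% in these data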;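 note: cells exposed to compound for 20 h before luminescence read; 0% = DMSO alone and 100% = MG132 at 30 µM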
Target sequence (P30291 whole entry K328M): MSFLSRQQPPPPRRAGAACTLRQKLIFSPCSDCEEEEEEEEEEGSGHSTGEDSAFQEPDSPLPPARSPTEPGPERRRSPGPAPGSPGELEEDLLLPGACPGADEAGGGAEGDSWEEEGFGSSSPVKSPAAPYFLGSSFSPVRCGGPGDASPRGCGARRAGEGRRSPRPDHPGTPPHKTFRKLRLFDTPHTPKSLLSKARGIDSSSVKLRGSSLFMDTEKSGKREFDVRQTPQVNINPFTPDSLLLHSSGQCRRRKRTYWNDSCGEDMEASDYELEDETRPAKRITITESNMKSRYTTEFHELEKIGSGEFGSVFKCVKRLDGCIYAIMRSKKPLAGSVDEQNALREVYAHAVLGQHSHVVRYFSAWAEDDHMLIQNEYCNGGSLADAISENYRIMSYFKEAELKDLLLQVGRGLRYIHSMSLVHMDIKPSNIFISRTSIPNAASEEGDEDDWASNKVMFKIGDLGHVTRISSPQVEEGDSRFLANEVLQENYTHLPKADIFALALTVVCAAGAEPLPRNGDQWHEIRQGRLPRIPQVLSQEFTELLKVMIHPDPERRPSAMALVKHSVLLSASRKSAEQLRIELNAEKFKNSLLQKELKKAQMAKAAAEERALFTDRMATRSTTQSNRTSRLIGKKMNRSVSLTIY
NPY-Y2 antag: blocks the human neuropeptide Y Y2 receptor | 0.99% of 140,000 active | P49146 | AID 793 | NPY-Y2 expressing cells, antagonist mode | inhibition, % at 2.7 µM; in the data active = inhibition above about 17%;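 note: 0% = vehicle with agonist challenge and 100% = reference antagonist with challenge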
Hsp70 activator: transcriptional activators of Hsp70 | activation, % at 10 µM | AID 1203 | HeLa Hsp70 promoter luciferase reporter, luminescence; scaled: vehicle 0, proteasome-inhibitor control 100% | 0.04% of 200,000 active;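 active = activation above the mean across all tested compounds plus 3 SD, cutoff set per campaign, cut at about 5.5% in these data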;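 note: 100% = MG132 at 30 µM as the positive control and 0% = DMSO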
NPY1 pot ag: potentiates or activates human NPY-Y1 receptor. P25929. NPY-Y1 expressing cells, potentiator/agonist activation. activation, % at 3.6 µM. 0.37% of 220,000 active. AID 1304; in the data active = activation above about 33%, passing the limit was not always enough;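 note: cells stimulated with NPY at EC10 then isoproterenol at EC100; 0% = low agonist plus stimulus and 100% = saturating agonist plus stimulus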
NPY Y1 blocker: NPY-Y1 (human) receptor antagonism | inhibition, % at 3.6 µM | P25929 | 1% of 200,000 active | HEK293-CNG Y1 cells, membrane potential fluorescence; NPY at EC95, then isoproterenol;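 active = inhibition above the campaign mean inhibition of all tested compounds plus 3 SD, cut at about 20% in these data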;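 note: 0% = DMSO wells given NPY plus isoproterenol and 100% = isoproterenol alone without NPY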
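Assay system: HEK293 Y1/CNG channel cell line; Doses: single compound dose of 3.6 µM, 0.4% DMSO; Timing: dye 3 h, compound 60 min room temperature, stimulation 45 min; Technique: Membrane-potential fluorescent dye readout; Measure: % inhibition of NPY effect.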
NPY-Y1 antag ct: antagonizes human NPY-Y1, counter-screen to NPY-Y2 antagonists. inhibition, % at 3.6 µM. shares compounds with NPY-Y2 antag. 19% of 710 active. cell-based NPY-Y1 antagonism counterscreen; in the data active = inhibition above about 20%;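 note: cells challenged with NPY then isoproterenol with cAMP sensed through a CNG channel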
NPY-Y2 ant conf: human NPY-Y2 antagonism, confirmation | shares compounds with NPY-Y2 antag | HEK293 NPY-Y2 CNG channel, membrane potential fluorescence | inhibition, % at 2.8 µM | 32% of 710 active;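 active = mean inhibition of triplicate wells above the hit cutoff set in the primary screen, cut at about 17% in these data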;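 note: 0% = DMSO with NPY challenge and 100% = BIIE0246 high control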
The depositor's hits bear a star; / = not tested or not shown.

SMILES	NPY-Y2 PAM-ag	Wee1 stabilizer	NPY-Y2 antag	Hsp70 activator	NPY1 pot ag	NPY Y1 blocker	NPY-Y1 antag ct	NPY-Y2 ant conf
Cc1c(NC(=O)c2ccc(COc3ccc4ccccc4c3)o2)c(=O)n(-c2ccccc2)n1C	-4	-1	18*	0	-11	8	15	9
Cc1c(NC(=O)CS(=O)(=O)c2ccccc2)c(=O)n(-c2ccccc2)n1C	-3	1	/	0	6	-2	/	/
O=C(NC1CC1)C1=C[C@@H](c2csc3ccccc23)C[C@@H](OCc2ccc(CO)cc2)O1	-7	0	/	0	-8	-3	/	/
Cn1ccc(C(=O)OCC(=O)Nc2cccc3ccccc23)n1	-13	-2	/	0	8	-1	/	/
Cc1ccc2cccc(NC(=S)NC(=O)c3ccccc3)c2n1	-51	-1	22*	0	-48	14	20*	43*
CC(Sc1ccc(Cl)cc1)C(=O)Nc1ccccc1-c1ccccc1 (stereo not given)	-25	5	20*	0	-37	18	15	25*
Cc1cccc(NC(=O)COc2ccc(Br)cc2/C=N/O)c1	-5	9.4*	12	0	-19	11	/	/
Cc1nn(C(C)(C)C)c(OC(=O)c2cccs2)c1Sc1ccccc1	7	0	26*	0	-18	13	11	6
CCn1nc(C(=O)Nc2cccc3ccccc23)c(Cl)c1Cl	-19	-1	18*	-1	-34	15	11	11
O=C(c1ccc(S(=O)(=O)N2CCCC2)cc1)N1CCC(CN2C(=O)c3cccc4cccc(c34)C2=O)CC1	-36	-1	/	/	18	/	/	/
CCOC(=O)c1c(NC(=O)CSC2=NN3CCCC(=O)N=C3S2)sc2c1CCCCC2	7	-1	19*	0	0	3	25*	43*
O=C(COc1ccccc1CNCc1ccccc1)Nc1ccccc1	-31	9	21*	0	-36	19	14	25*
Cc1c(C(=O)NCc2ccc3c(c2)OCO3)oc2ccc(Br)cc12	-24	-1	22*	0	-30	9	14	12
CCCCOc1ccc(C2=NNC(=O)CC2)cc1	-10	3	22*	1	-40	9	19	39*
CCN(CC)S(=O)(=O)c1ccc(/C=C/C(=O)Nc2ccc(Br)cc2F)cc1	11	1	17*	0	-27	18	29*	17*
CNC(=O)c1ccsc1NC(=O)c1ccc(S(=O)(=O)N2CCCc3ccccc32)cc1	-1	-2	17*	0	-57	8	31*	39*
CCOC(=O)c1c(C)oc2ccc(NS(=O)(=O)c3ccc4c5c(cccc35)C(=O)N4)cc12	-14	3	27*	0	-45	10	5	14
N#Cc1cc([N+](=O)[O-])ccc1NC(=O)COC(=O)CC1CCCC1	-9	6	/	/	1	/	/	/
Cn1c(=O)cc(OCCCC(=O)NCc2ccccn2)c2ccccc21	4	5	0	0	-18	-1	/	/
O=C(COC(=O)/C=C/c1ccc(Cl)cc1)Nc1ccccc1-c1ccccc1	10	4	22*	-1	5	-2	20	17*
CNC(=S)N=Nc1c(O)[nH]c2ccccc12	6	-2	7	0	-7	-1	/	/
CCOC(=O)C1=NN(c2ccccc2)C2(S1)SC(C(C)=O)=C(C)N2c1ccccc1 (stereo not given)	-2	-3	6	0	0	1	/	/
CC(C)CCNC(=O)c1cc(-c2ccco2)nc2ccccc12	-112	8	33*	0	-149	19	40*	40*
COC(=O)[C@H]1C[C@@H]1[C@H](NC(=O)c1cc(C)on1)c1ccccc1	-6	-4	-1	1	8	5	/	/
CCC(C)(C)n1nnnc1C(c1ccc2ncccc2c1)N1CCCC(C)C1 (stereo not given)	-1	-2	18*	0	-11	19	11	10
SMILES	NPY-Y2 PAM-ag	Wee1 stabilizer	NPY-Y2 antag	Hsp70 activator	NPY1 pot ag	NPY Y1 blocker	NPY-Y1 antag ct	NPY-Y2 ant conf
Cc1ccccc1S(=O)(=O)Nc1nc2ccccc2nc1N1CCc2ccccc2C1	-11	5	11	0	-27	10	/	/
Cn1c(=O)[nH]c(=O)c2c1nc(N1CCCC1)n2CCSc1nc2ccccc2[nH]1	-7	-1	0	0	-18	6	/	/
COc1cc(/C=C2\SC(=Nc3c(C)n(C)n(-c4ccccc4)c3=O)NC2=O)ccc1O	-6	2	31*	0	-28	20*	48*	74*
O=C(NNC(=O)C1CC1c1ccccc1)Nc1ccccc1 (stereo not given)	-14	-3	4	0	-7	0	/	/
Cc1ccc(/C=N/NC(=O)Cn2nnc(N)n2)o1	4	2	/	/	20	/	/	/
O=C(Cc1ccc(Br)cc1)OCC(=O)N1CCc2ccccc2C1	-11	-3	18*	0	-16	8	7	8
Cc1ccccc1NC(=O)Cn1nnc2c(cnn2-c2ccc(F)cc2)c1=O	-7	-1	24*	0	-23	1	10	8
COc1ccc(S(=O)(=O)N2CCC(CN3C(=O)c4cccc5cccc(c45)C3=O)CC2)cc1	-5	0	23*	0	-48	6	8	15
COc1ccc(/C=N/NC(=O)c2nc(-c3ccccc3)cc(-c3ccccc3)n2)cc1	-57	-2	20*	0	-53	2	22*	27*
O=C1COc2ccc(C(=O)C[n+]3cccc(O)c3)cc2N1	4	2	/	/	6	/	/	/
CC(C)CCn1c(SCC(N)=O)nc2c1c(=O)n(C)c(=O)n2C	3	-2	-1	0	0	-1	/	/
CCOC(=O)/C=C1\NC(C)(C)Cc2cc(OC)c(OC)cc21	-19	1	0	0	4	-3	/	/
CCN(CC)CCCN1C(=O)c2oc3ccccc3c(=O)c2C1c1cccc(OC)c1OC (stereo not given)	-3	0	19*	0	-7	-2	0	3
CCC(CC)NC(=O)COC(=O)c1cc(SC)ccc1Cl	-6	5	/	0	-13	3	/	/
CCNS(=O)(=O)c1ccc(NC(=O)Cc2ccc(F)cc2)cc1	10	0	-1	0	-6	-4	/	/
CC(=O)NC1(c2ccccc2)CCN(c2nc(C)cc(C)n2)CC1	-10	1	49*	0	-20	15	35*	35*
